System: Fibroblast
Test: Multiplex assay against human fibroblast
Type: toxicity, cell-based
Outline: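 At seeding, live cells were stained with Hoechst33342, BioTracker Green Microtubule Cytoskeleton Dye, MitoTracker Red and Annexin V Alexa Fluor 680. After compound addition they were imaged on a CQ1 microscope at 37°C and 5% CO2, and CellPathfinder machine-learning gating sorted them into Hoechst high-intensity objects or normal cells, with normal cells further split into healthy, pyknosed or fragmented nuclei and pyknosed cells into mitotic or apoptotic. Tubulin, mitochondrial-mass and membrane-permeability phenotypes are given as per cents of cells with healthy nuclei.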

[1] = 12 h, 1 µM, compound concentration 1 uM, replicate 1
[2] = 12 h, 1 µM, compound concentration 1 uM, replicate 2
[3] = 12 h, 10 µM, compound concentration 10 uM, replicate 1
[4] = 12 h, 10 µM, compound concentration 10 uM, replicate 2
[5] = 24 h, 1 µM, compound concentration 1 uM, replicate 1
[6] = 24 h, 1 µM, compound concentration 1 uM, replicate 2
[7] = 24 h, 10 µM, compound concentration 10 uM, replicate 1
[8] = 24 h, 10 µM, compound concentration 10 uM, replicate 2
[9] = 48 h, 1 µM, compound concentration 1 uM, replicate 1
[10] = 48 h, 1 µM, compound concentration 1 uM, replicate 2
[11] = 48 h, 10 µM, compound concentration 10 uM, replicate 1
[12] = 48 h, 10 µM, compound concentration 10 uM, replicate 2

CCCS(=O)(=O)c1nc(NC2CC2)cc(-c2ccc3c(ccn3C3CC(C)(C)NC(C)(C)C3)c2)n1
Population Apoptotic (%) [1]: 41%
Population Fragmented Nuclei (%) [1]: 27%
Population Healthy Nuclei (%) [1]: 42%
Population Hoechst High Intensity Objects (%) [1]: 11%
Population Membrane Permeable-Phenotype (%) [1]: 22%
Population Mitochondria Different-Phenotype (%) [1]: 0%
Population Mitotic Cells (%) [1]: 58%
Population Normal (%) [1]: 88%
Population Pyknosed Nuclei (%) [1]: 30%
Population Tubulin-Different-Phenotype (%) [1]: 35%
Total Cell Count [1]: 107
Population Apoptotic (%) [2]: 38%
Population Fragmented Nuclei (%) [2]: 14%
Population Healthy Nuclei (%) [2]: 71%
Population Hoechst High Intensity Objects (%) [2]: 5%
Population Membrane Permeable-Phenotype (%) [2]: 5%
Population Mitochondria Different-Phenotype (%) [2]: 41%
Population Mitotic Cells (%) [2]: 61%
Population Normal (%) [2]: 94%
Population Pyknosed Nuclei (%) [2]: 13%
Population Tubulin-Different-Phenotype (%) [2]: 29%
Total Cell Count [2]: 1044
Population Apoptotic (%) [3]: 71%
Population Fragmented Nuclei (%) [3]: 42%
Population Healthy Nuclei (%) [3]: 4%
Population Hoechst High Intensity Objects (%) [3]: 10%
Population Membrane Permeable-Phenotype (%) [3]: 60%
Population Mitochondria Different-Phenotype (%) [3]: 0%
Population Mitotic Cells (%) [3]: 28%
Population Normal (%) [3]: 89%
Population Pyknosed Nuclei (%) [3]: 53%
Population Tubulin-Different-Phenotype (%) [3]: 40%
Total Cell Count [3]: 124
Population Apoptotic (%) [4]: 92%
Population Fragmented Nuclei (%) [4]: 75%
Population Hoechst High Intensity Objects (%) [4]: 7%
Population Membrane Permeable-Phenotype (%) [4]: 100%
Population Mitochondria Different-Phenotype (%) [4]: 38%
Population Mitotic Cells (%) [4]: 7%
Population Normal (%) [4]: 92%
Population Pyknosed Nuclei (%) [4]: 19%
Population Tubulin-Different-Phenotype (%) [4]: 84%
Total Cell Count [4]: 101
Population Apoptotic (%) [5]: 42%
Population Fragmented Nuclei (%) [5]: 33%
Population Healthy Nuclei (%) [5]: 39%
Population Hoechst High Intensity Objects (%) [5]: 15%
Population Membrane Permeable-Phenotype (%) [5]: 23%
Population Mitochondria Different-Phenotype (%) [5]: 13%
Population Mitotic Cells (%) [5]: 57%
Population Normal (%) [5]: 84%
Population Pyknosed Nuclei (%) [5]: 27%
Population Tubulin-Different-Phenotype (%) [5]: 39%
Total Cell Count [5]: 114
Population Apoptotic (%) [6]: 22%
Population Fragmented Nuclei (%) [6]: 15%
Population Healthy Nuclei (%) [6]: 66%
Population Hoechst High Intensity Objects (%) [6]: 5%
Population Membrane Permeable-Phenotype (%) [6]: 10%
Population Mitochondria Different-Phenotype (%) [6]: 21%
Population Mitotic Cells (%) [6]: 77%
Population Normal (%) [6]: 94%
Population Pyknosed Nuclei (%) [6]: 18%
Population Tubulin-Different-Phenotype (%) [6]: 29%
Total Cell Count [6]: 1113
Population Apoptotic (%) [7]: 76%
Population Fragmented Nuclei (%) [7]: 38%
Population Healthy Nuclei (%) [7]: 11%
Population Hoechst High Intensity Objects (%) [7]: 19%
Population Membrane Permeable-Phenotype (%) [7]: 63%
Population Mitochondria Different-Phenotype (%) [7]: 0%
Population Mitotic Cells (%) [7]: 24%
Population Normal (%) [7]: 80%
Population Pyknosed Nuclei (%) [7]: 50%
Population Tubulin-Different-Phenotype (%) [7]: 54%
Total Cell Count [7]: 123
Population Apoptotic (%) [8]: 90%
Population Fragmented Nuclei (%) [8]: 73%
Population Healthy Nuclei (%) [8]: 10%
Population Hoechst High Intensity Objects (%) [8]: 7%
Population Membrane Permeable-Phenotype (%) [8]: 96%
Population Mitochondria Different-Phenotype (%) [8]: 75%
Population Mitotic Cells (%) [8]: 10%
Population Normal (%) [8]: 92%
Population Pyknosed Nuclei (%) [8]: 15%
Population Tubulin-Different-Phenotype (%) [8]: 96%
Total Cell Count [8]: 104
Population Apoptotic (%) [9]: 58%
Population Fragmented Nuclei (%) [9]: 34%
Population Healthy Nuclei (%) [9]: 36%
Population Hoechst High Intensity Objects (%) [9]: 20%
Population Membrane Permeable-Phenotype (%) [9]: 16%
Population Mitochondria Different-Phenotype (%) [9]: 10%
Population Mitotic Cells (%) [9]: 41%
Population Normal (%) [9]: 79%
Population Pyknosed Nuclei (%) [9]: 28%
Population Tubulin-Different-Phenotype (%) [9]: 60%
Total Cell Count [9]: 105
Population Apoptotic (%) [10]: 75%
Population Fragmented Nuclei (%) [10]: 46%
Population Healthy Nuclei (%) [10]: 49%
Population Hoechst High Intensity Objects (%) [10]: 8%
Population Membrane Permeable-Phenotype (%) [10]: 26%
Population Mitochondria Different-Phenotype (%) [10]: 12%
Population Mitotic Cells (%) [10]: 25%
Population Normal (%) [10]: 91%
Population Pyknosed Nuclei (%) [10]: 3%
Population Tubulin-Different-Phenotype (%) [10]: 46%
Total Cell Count [10]: 110
Population Apoptotic (%) [11]: 76%
Population Fragmented Nuclei (%) [11]: 59%
Population Healthy Nuclei (%) [11]: 25%
Population Hoechst High Intensity Objects (%) [11]: 39%
Population Membrane Permeable-Phenotype (%) [11]: 76%
Population Mitochondria Different-Phenotype (%) [11]: 4%
Population Mitotic Cells (%) [11]: 23%
Population Normal (%) [11]: 60%
Population Pyknosed Nuclei (%) [11]: 15%
Population Tubulin-Different-Phenotype (%) [11]: 61%
Total Cell Count [11]: 137
Population Apoptotic (%) [12]: 75%
Population Fragmented Nuclei (%) [12]: 78%
Population Healthy Nuclei (%) [12]: 15%
Population Hoechst High Intensity Objects (%) [12]: 37%
Population Membrane Permeable-Phenotype (%) [12]: 33%
Population Mitochondria Different-Phenotype (%) [12]: 9%
Population Mitotic Cells (%) [12]: 25%
Population Normal (%) [12]: 62%
Population Pyknosed Nuclei (%) [12]: 5%
Population Tubulin-Different-Phenotype (%) [12]: 42%
Total Cell Count [12]: 215
